Experiments:
[1] = test system: B16; assay: MST of treated animal over control when administered at a dose of 2.5 mg/kg intraperitoneally on Q01Dx01 treatment schedule in B16 melanocarcinoma cell lines; type: functional, Mus musculus; conditions: route intraperitoneal
Method in brief: (§1)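 B16 melanocarcinoma: C57Bl/6 mice implanted sc with cell suspension on day 0; single ip dose in 0.15 M NaCl saline given on day 1. Median survival time was recorded in days, with toxicity taken as survivors on day 5. T/C% = treated MST/control MST × 100; >125% is considered significant.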

[2] = test system: B16; assay: MST of treated animal over control when administered at a dose of 10 mg/kg intraperitoneally on Q01Dx01 treatment schedule in B16 melanocarcinoma cell lines; type: functional, Mus musculus; conditions: route intraperitoneal; method in brief: as §1
[3] = test system: L1210; assay: Number of survivors of L1210 cell line on day 5/ number of treated mice at a dose of 9ip injection of 5 mg/kg on Q01Dx09 treatment schedule; 10/10; type: functional, Mus musculus
[4] = test system: L1210; assay: MST of treated animal over control when administered at a dose of 20 mg/kg intraperitoneally on Q01Dx01 treatment schedule in L1210 cell lines; type: functional, Mus musculus; conditions: route intraperitoneal
Method in brief: (§2)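 L1210 leukaemia: DBA/2 mice inoculated ip with 10^5 cells on day 0, with ip drug in 0.15 M NaCl saline on the stated schedule. The read-out was median survival time in days, with toxicity taken as survivors on day 5. T/C% = treated MST/control MST × 100; >125% is considered significant.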

[5] = test system: L1210; assay: Median survival time of L1210 cell line after a dose of 10 mg/kg administered intraperitoneally on Q01Dx05 treatment schedule; type: functional, Mus musculus; conditions: route intraperitoneal; method in brief: as §2
[6] = test system: L1210; assay: Median survival time of L1210 cell line after a dose of 15 mg/kg administered intraperitoneally on Q01Dx02 treatment schedule; type: functional, Mus musculus; conditions: route intraperitoneal; method in brief: as §2
[7] = test system: L1210; assay: Number of survivors of L1210 cell line on day 5/ number of treated mice at a dose of 1 i.p. injection of 20 mg/kg on Q01Dx01 treatment schedule; 10/10; type: functional, Mus musculus; conditions: route intraperitoneal
[8] = test system: L1210; assay: Number of survivors of L1210 cell line on day 5/ number of treated mice at a dose of 5ip injection of 10 mg/kg on Q01Dx05 treatment schedule; 10/10; type: functional, Mus musculus
[9] = test system: P388; assay: Number of survivors of P388 lymphocytic leukemia cell line on day 5/ number of treated mice at a dose of 5 ip injection of 10 mg/kg on Q01Dx05 treatment schedule; 10/10; type: functional, Mus musculus; conditions: route intraperitoneal
[10] = test system: P388; assay: Number of survivors of P388 lymphocytic leukemia cell line on day 5/ number of treated mice at a dose of 7po injection of 10 mg/kg on Q01Dx07 treatment schedule; 10/10; type: functional, Mus musculus
[11] = test system: P388; assay: Number of survivors of P388 lymphocytic leukemia cell line on day 5/ number of treated mice at a dose of 7po injection of 15 mg/kg on Q01Dx07 treatment schedule; 10/10; type: functional, Mus musculus
[12] = test system: P388; assay: MST of treated animal over control when administered at a dose of 10 mg/kg perorally on Q01Dx07 treatment schedule; type: functional, Mus musculus; conditions: route oral
Method in brief: (§3)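 P388 leukaemia: DBA/2 mice inoculated with 10^6 cells on day 0; treatment began day 1 at the stated route and schedule. Drug was dissolved in 0.15 M NaCl saline. The read-out was median survival time (MST, days), with toxicity taken as survivors on day 5. T/C% = treated MST/control MST × 100; ≥125% is considered significant.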

[13] = test system: P388; assay: MST of treated animal over control when administered at a dose of 2.5 mg/kg intraperitoneally on Q01Dx09 treatment schedule; type: functional, Mus musculus; conditions: route intraperitoneal; method in brief: as §3
[14] = test system: P388; assay: MST of treated animal over control when administered at a dose of 5 mg/kg intraperitoneally on Q01Dx05 treatment schedule; type: functional, Mus musculus; conditions: route intraperitoneal; method in brief: as §3
[15] = test system: P388; assay: Number of survivors of P388 lymphocytic leukemia cell line on day 5/ number of treated mice at a dose of 1 i.p. injection of 20 mg/kg on Q01Dx01 treatment schedule; 10/10; type: functional, Mus musculus; conditions: route intraperitoneal
[16] = test system: P388; assay: Number of survivors of P388 lymphocytic leukemia cell line on day 5/ number of treated mice at a dose of 1 i.v. injection of 15 mg/kg on Q01Dx01 treatment schedule; 10/10; type: functional, Mus musculus; conditions: route intravenous
[17] = test system: P388; assay: Number of survivors of P388 lymphocytic leukemia cell line on day 5/ number of treated mice at a dose of 1 i.v. injection of 15 mg/kg on Q01Dx01 treatment schedule; 5/10; type: functional, Mus musculus; conditions: route intravenous
[18] = test system: P388; assay: Median survival time of P388 lymphocytic leukemia cell line after a dose of 10 mg/kg administered intraperitoneally on Q01Dx01 treatment schedule; type: functional, Mus musculus; conditions: route intraperitoneal; method in brief: as §3
[19] = test system: P388; assay: Median survival time of P388 lymphocytic leukemia cell line after a dose of 10 mg/kg administered intraperitoneally on Q04Dx03 treatment schedule; type: functional, Mus musculus; conditions: route intraperitoneal; method in brief: as §3
[20] = test system: P388; assay: Median survival time of P388 lymphocytic leukemia cell line after a dose of 5 mg/kg administered intraperitoneally on Q01Dx05 treatment schedule; type: functional, Mus musculus; conditions: route intraperitoneal; method in brief: as §3
[21] = test system: P388; assay: Median survival time of P388 lymphocytic leukemia cell line after a dose of 5 mg/kg administered intraperitoneally on Q01Dx09 treatment schedule; type: functional, Mus musculus; conditions: route intraperitoneal; method in brief: as §3
[22] = test system: P388; assay: Median survival time of P388 lymphocytic leukemia cell line after a dose of 15 mg/kg administered intravenously on Q01Dx01 treatment schedule; type: functional, Mus musculus; conditions: route intravenous; method in brief: as §3
[23] = test system: P388; assay: Median survival time of P388 lymphocytic leukemia cell line after a dose of 15 mg/kg administered perorally on Q01Dx07 treatment schedule; type: functional, Mus musculus; conditions: route oral; method in brief: as §3
[24] = test system: P388; assay: Median survival time of P388 lymphocytic leukemia cell line after a dose of 5 mg/kg administered intravenously on Q01Dx01 treatment schedule; type: functional, Mus musculus; conditions: route intravenous; method in brief: as §3
[25] = test system: Salmonella typhimurium; assay: Mutagenesis test was performed at 0.3 uM concentration in Salmonella Typhimurium TA 98; type: functional, Salmonella enterica subsp. enterica serovar Typhimurium
Method in brief: (§4)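 Salmonella typhimurium his auxotrophs TA98 and TA100 were tested by liquid suspension without metabolic activation. Overnight Oxoid nutrient broth cultures were subcultured, grown 2 h, then exposed to drug for 5 h. Cells were washed, resuspended to A650 2.50, and plated in top agar (0.6% agar, 0.6% NaCl). His+ revertants per plate were counted after 48 h at 37 °C; values are means of three assays.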

[26] = test system: Salmonella typhimurium; assay: Mutagenesis test was performed at 10 uM concentration in Salmonella Typhimurium TA 100; type: functional, Salmonella enterica subsp. enterica serovar Typhimurium; method in brief: as §4
[27] = test system: Salmonella typhimurium; assay: Mutagenesis test was performed at 20 uM concentration in Salmonella Typhimurium TA 98; type: functional, Salmonella enterica subsp. enterica serovar Typhimurium; method in brief: as §4
[28] = test system: Salmonella typhimurium; assay: Mutagenesis test was performed at 40 uM concentration in Salmonella Typhimurium TA 98; type: functional, Salmonella enterica subsp. enterica serovar Typhimurium; method in brief: as §4
[29] = test system: Salmonella typhimurium; assay: Mutagenesis test was performed at 4 uM concentration in Salmonella Typhimurium TA 98; type: functional, Salmonella enterica subsp. enterica serovar Typhimurium; method in brief: as §4
[30] = test system: Salmonella typhimurium; assay: Mutagenesis test was performed at 60 uM concentration in Salmonella Typhimurium TA 98; type: functional, Salmonella enterica subsp. enterica serovar Typhimurium; method in brief: as §4
[31] = test system: Sarcoma-180; assay: MST of treated animal over control when administered at a dose of 20 mg/kg intraperitoneally on Q01Dx01 treatment schedule in sarcoma 180 cell lines; type: functional, Mus musculus; conditions: route intraperitoneal
Method in brief: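 Sarcoma 180: Swiss mice inoculated ip with 10^6 cells on day 0, with single ip injection of drug in 0.15 M NaCl saline. Median survival time was recorded in days, with toxicity taken as survivors on day 5. T/C% = treated MST/control MST × 100; >125% is considered significant.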

[32] = test system: L1210; assay: Median survival time of L1210 cell line after a dose of 5 mg/kg administered intraperitoneally on Q01Dx09 treatment schedule; type: functional, Mus musculus; conditions: route intraperitoneal; method in brief: as §2

O=C1C(N2CC2)=C(N2CC2)C(=O)c2ncncc21
T/C [1]: 121% | T/C [2]: 91% | Toxicity Survivors [3]: 10 | T/C [4]: 115% | MST [5]: 9.1 days | MST [6]: 9 days | Toxicity Survivors [7]: 10 | Toxicity Survivors [8]: 10 | Toxicity Survivors [9]: 10 | Toxicity Survivors [10]: 10 | Toxicity Survivors [11]: 10 | T/C [12]: 100% | T/C [13]: 128% | T/C [14]: 138% | Toxicity Survivors [15]: 10 | Toxicity Survivors [16]: 10 | Toxicity Survivors [17]: 5 | MST [18]: 9.5 days | MST [19]: 9.9 days | MST [20]: 10.4 days | MST [21]: 10.4 days | MST [22]: 10.4 days | MST [23]: 7.6 days | MST [24]: 10.4 days | Revertants/plate [25]: 84 | Revertants/plate [26]: 97 | Revertants/plate [27]: 98 | Revertants/plate [28]: 334 | Revertants/plate [29]: 81 | Revertants/plate [30]: 1080 | T/C [31]: 110% | MST [32]: 9.1 days

— ChEMBL document CHEMBL1122504, “Heterocyclic Quinones. 4. A new highly cytotoxic drug: 6,7-bis(1-aziridinyl)-5,8-quinazolinedione” (1983)
